# ChEMBL document CHEMBL1138172, “Selective irreversible inhibition of fructose 1,6-bisphosphate aldolase from Trypanosoma brucei” (J Med Chem, 2006)
# Activity calls are given as the source filed them. No cut-off for these calls is given here.
# Experiments:
# [1] = target: T1, Fructose-bisphosphate aldolase, glycosomal (Trypanosoma brucei brucei) (UniProt P07752); assay: Inhibitory activity against mutated recombinant Trypanosoma brucei aldolase K116M
# T1 sequence (whole entry): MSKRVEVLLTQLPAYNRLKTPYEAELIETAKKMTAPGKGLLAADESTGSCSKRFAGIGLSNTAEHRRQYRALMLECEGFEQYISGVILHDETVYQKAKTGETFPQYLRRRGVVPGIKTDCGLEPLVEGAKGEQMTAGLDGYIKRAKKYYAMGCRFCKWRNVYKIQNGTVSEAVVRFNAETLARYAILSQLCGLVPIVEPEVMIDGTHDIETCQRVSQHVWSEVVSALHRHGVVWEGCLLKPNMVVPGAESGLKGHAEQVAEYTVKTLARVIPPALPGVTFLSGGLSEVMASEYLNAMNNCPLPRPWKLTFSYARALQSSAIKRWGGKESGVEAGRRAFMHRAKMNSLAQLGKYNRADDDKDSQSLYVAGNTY
# [2] = target: T1, Fructose-bisphosphate aldolase, glycosomal (Trypanosoma brucei brucei); assay: Protection of inhibitory activity by DHAP against Trypanosoma brucei aldolase at 10 mM after 5 min; design: scale not given: the % may be the effect or the level left
# [3] = target: T1, Fructose-bisphosphate aldolase, glycosomal (Trypanosoma brucei brucei); assay: Protection of inhibitory activity by DHAP against Trypanosoma brucei aldolase at 10 mM after 15 min; design: scale not given: the % may be the effect or the level left
# [4] = target: T1, Fructose-bisphosphate aldolase, glycosomal (Trypanosoma brucei brucei); assay: Protection of inhibitory activity by FBP against Trypanosoma brucei aldolase at 1 mM after 5 min; design: scale not given: the % may be the effect or the level left
# [5] = target: T2, Fructose-bisphosphate aldolase, glycosomal (Trypanosoma brucei brucei, UniProt P07752); assay: Inhibition of Trypanosoma brucei class1 Aldolase
# T2 sequence (P07752 whole entry): T1 sequence (whole entry)
# [6] = target: T1, Fructose-bisphosphate aldolase, glycosomal (Trypanosoma brucei brucei); assay: Protection of inhibitory activity by DHAP against Trypanosoma brucei aldolase at 0.25 mM after 5 min; design: scale not given: the % may be the effect or the level left
# [7] = target: T1, Fructose-bisphosphate aldolase, glycosomal (Trypanosoma brucei brucei); assay: Protection of inhibitory activity by DHAP against Trypanosoma brucei aldolase at 0.25 mM after 15 min; design: scale not given: the % may be the effect or the level left
# [8] = target: T1, Fructose-bisphosphate aldolase, glycosomal (Trypanosoma brucei brucei); assay: Protection of inhibitory activity by DHAP against Trypanosoma brucei aldolase at 0.5 mM after 5 min; design: scale not given: the % may be the effect or the level left
# [9] = target: T1, Fructose-bisphosphate aldolase, glycosomal (Trypanosoma brucei brucei); assay: Protection of inhibitory activity by DHAP against Trypanosoma brucei aldolase at 0.5 mM after 15 min; design: scale not given: the % may be the effect or the level left
# [10] = target: T1, Fructose-bisphosphate aldolase, glycosomal (Trypanosoma brucei brucei); assay: Protection of inhibitory activity by DHAP against Trypanosoma brucei aldolase at 1 mM after 5 min; design: scale not given: the % may be the effect or the level left
# [11] = target: T1, Fructose-bisphosphate aldolase, glycosomal (Trypanosoma brucei brucei); assay: Protection of inhibitory activity by DHAP against Trypanosoma brucei aldolase at 1 mM after 15 min; design: scale not given: the % may be the effect or the level left
# [12] = target: T1, Fructose-bisphosphate aldolase, glycosomal (Trypanosoma brucei brucei); assay: Protection of inhibitory activity by FBP against Trypanosoma brucei aldolase at 1 mM after 15 min; design: scale not given: the % may be the effect or the level left
# [13] = target: T1, Fructose-bisphosphate aldolase, glycosomal (Trypanosoma brucei brucei); assay: Protection of inhibitory activity by FBP against Trypanosoma brucei aldolase at 10 mM after 5 min; design: scale not given: the % may be the effect or the level left
# [14] = target: T1, Fructose-bisphosphate aldolase, glycosomal (Trypanosoma brucei brucei); assay: Protection of inhibitory activity by FBP against Trypanosoma brucei aldolase at 10 mM after 15 min; design: scale not given: the % may be the effect or the level left
# [15] = target: T1, Fructose-bisphosphate aldolase, glycosomal (Trypanosoma brucei brucei); assay: Protection of inhibitory activity by HBP against Trypanosoma brucei aldolase at 1 mM after 5 min; design: scale not given: the % may be the effect or the level left
# [16] = target: T1, Fructose-bisphosphate aldolase, glycosomal (Trypanosoma brucei brucei); assay: Protection of inhibitory activity by HBP against Trypanosoma brucei aldolase at 1 mM after 15 min; design: scale not given: the % may be the effect or the level left
# [17] = target: T1, Fructose-bisphosphate aldolase, glycosomal (Trypanosoma brucei brucei); assay: Protection of inhibitory activity by HBP against Trypanosoma brucei aldolase at 0.1 mM after 5 min; design: scale not given: the % may be the effect or the level left
# [18] = target: T1, Fructose-bisphosphate aldolase, glycosomal (Trypanosoma brucei brucei); assay: Protection of inhibitory activity by HBP against Trypanosoma brucei aldolase at 0.1 mM after 15 min; design: scale not given: the % may be the effect or the level left
# [19] = target: T1, Fructose-bisphosphate aldolase, glycosomal (Trypanosoma brucei brucei); assay: Protection of inhibitory activity by NBP against Trypanosoma brucei aldolase at 1 mM after 5 min; design: scale not given: the % may be the effect or the level left
# [20] = target: T1, Fructose-bisphosphate aldolase, glycosomal (Trypanosoma brucei brucei); assay: Protection of inhibitory activity by NBP against Trypanosoma brucei aldolase at 1 mM after 15 min; design: scale not given: the % may be the effect or the level left
# [21] = target: T3, Fructose-bisphosphate aldolase A (Oryctolagus cuniculus) (UniProt P00883); assay: Residual activity against rabbit muscle class1 Aldolase at 0.1 mM after 5 min; conditions: Muscle tissue
# T3 sequence (whole entry): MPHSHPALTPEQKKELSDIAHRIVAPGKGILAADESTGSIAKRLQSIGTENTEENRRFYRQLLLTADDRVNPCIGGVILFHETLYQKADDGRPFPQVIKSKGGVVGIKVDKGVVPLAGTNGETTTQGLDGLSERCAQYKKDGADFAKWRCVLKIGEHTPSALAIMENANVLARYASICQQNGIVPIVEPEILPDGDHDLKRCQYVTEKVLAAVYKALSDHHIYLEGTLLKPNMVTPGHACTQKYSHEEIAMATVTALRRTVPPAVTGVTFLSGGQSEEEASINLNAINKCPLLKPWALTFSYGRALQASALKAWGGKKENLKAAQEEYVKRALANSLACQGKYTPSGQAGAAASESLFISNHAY
# [22] = target: T3, Fructose-bisphosphate aldolase A (Oryctolagus cuniculus); assay: Residual activity against rabbit muscle class1 Aldolase at 0.1 mM after 15 min; conditions: Muscle tissue
# [23] = target: T1, Fructose-bisphosphate aldolase, glycosomal (Trypanosoma brucei brucei); assay: Residual activity against Trypanosoma brucei class1 Aldolase at 0.5 mM after 5 min
# [24] = target: T1, Fructose-bisphosphate aldolase, glycosomal (Trypanosoma brucei brucei); assay: Residual activity against Trypanosoma brucei class1 Aldolase at 0.5 mM after 15 min
# [25] = target: T1, Fructose-bisphosphate aldolase, glycosomal (Trypanosoma brucei brucei); assay: Residual activity against Trypanosoma brucei class1 Aldolase at 0.02 mM after 5 min
# [26] = target: T1, Fructose-bisphosphate aldolase, glycosomal (Trypanosoma brucei brucei); assay: Residual activity against Trypanosoma brucei class1 Aldolase at 0.02 mM after 15 min
# [27] = target: T1, Fructose-bisphosphate aldolase, glycosomal (Trypanosoma brucei brucei); assay: Residual activity against Trypanosoma brucei class1 Aldolase at 100 uM after 15 min
# Method in brief: (§1)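 Aldolases from different sources, including mammalian (human liver) and protozoan parasite enzymes, were each incubated at 0.2 mg/mL with the inhibitor at 100 µM. Residual enzyme activity was then measured.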
# [28] = target: T4, Fructose-1,6-bisphospate aldolase (Leishmania mexicana) (UniProt Q9U5N6); assay: Residual activity against Leishmania mexicana class1 Aldolase at 100 uM after 15 min; method in brief: as §1
# T4 sequence (whole entry): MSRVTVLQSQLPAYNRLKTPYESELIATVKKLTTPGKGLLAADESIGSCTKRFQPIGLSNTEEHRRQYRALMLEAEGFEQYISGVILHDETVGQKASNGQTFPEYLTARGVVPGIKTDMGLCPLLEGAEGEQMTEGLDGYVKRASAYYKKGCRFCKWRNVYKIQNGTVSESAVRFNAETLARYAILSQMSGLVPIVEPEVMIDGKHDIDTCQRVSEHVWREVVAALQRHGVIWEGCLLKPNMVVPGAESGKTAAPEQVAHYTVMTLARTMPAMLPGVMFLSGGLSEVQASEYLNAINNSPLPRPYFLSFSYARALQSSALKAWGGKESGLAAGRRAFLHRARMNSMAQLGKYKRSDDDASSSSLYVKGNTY
# [29] = target: T5, Aldolase (Plasmodium falciparum) (UniProt Q27744); assay: Residual activity against Plasmodium falciparum class1 Aldolase at 100 uM after 15 min; method in brief: as §1
# T5 sequence (whole entry): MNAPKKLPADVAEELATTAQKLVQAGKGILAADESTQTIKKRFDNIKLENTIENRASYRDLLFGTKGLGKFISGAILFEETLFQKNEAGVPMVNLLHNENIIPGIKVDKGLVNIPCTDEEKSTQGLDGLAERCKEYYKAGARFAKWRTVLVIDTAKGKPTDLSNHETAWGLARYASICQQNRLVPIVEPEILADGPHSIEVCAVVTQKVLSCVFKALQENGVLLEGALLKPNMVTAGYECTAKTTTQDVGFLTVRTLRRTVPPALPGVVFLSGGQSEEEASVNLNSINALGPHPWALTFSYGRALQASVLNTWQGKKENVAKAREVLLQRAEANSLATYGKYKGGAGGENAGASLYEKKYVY
# [30] = target: T3, Fructose-bisphosphate aldolase A (Oryctolagus cuniculus); assay: Residual activity against rabbit muscle class1 Aldolase at 1 mM after 5 min; conditions: Muscle tissue
# [31] = target: T3, Fructose-bisphosphate aldolase A (Oryctolagus cuniculus); assay: Residual activity against rabbit muscle class1 Aldolase at 1 mM after 15 min; conditions: Muscle tissue
# [32] = target: Fructose-bisphosphate aldolase B (Homo sapiens) (UniProt P05062); assay: Residual activity against human liver class1 Aldolase at 100 uM after 15 min
# Sequence of Fructose-bisphosphate aldolase B (Homo sapiens) (P05062 whole entry, looked up): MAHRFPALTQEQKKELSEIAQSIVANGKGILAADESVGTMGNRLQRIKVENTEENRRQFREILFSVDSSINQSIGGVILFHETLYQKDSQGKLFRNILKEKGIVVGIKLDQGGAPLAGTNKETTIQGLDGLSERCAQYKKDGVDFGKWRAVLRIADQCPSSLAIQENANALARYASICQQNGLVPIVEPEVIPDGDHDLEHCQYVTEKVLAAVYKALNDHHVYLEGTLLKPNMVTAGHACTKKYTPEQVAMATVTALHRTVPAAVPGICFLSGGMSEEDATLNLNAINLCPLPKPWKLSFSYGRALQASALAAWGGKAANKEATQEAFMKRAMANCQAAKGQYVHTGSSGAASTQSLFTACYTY
smiles,measurement,setting,value
O=Cc1c(O)ccc2cc(OP(=O)(O)O)ccc12,inhibition,[1],inactive
same,Activity,[2],80%
same,Activity,[3],70%
same,Activity,[4],80%
same,Ki,[5],23 µM
same,Activity,[6],56%
same,Activity,[7],48%
same,Activity,[8],63%
same,Activity,[9],44%
same,Activity,[10],60%
same,Activity,[11],52%
same,Activity,[12],51%
same,Activity,[13],100%
same,Activity,[14],89%
same,Activity,[15],100%
same,Activity,[16],100%
same,Activity,[17],100%
same,Activity,[18],100%
same,Activity,[19],100%
same,Activity,[20],100%
same,Activity,[21],100%
same,Activity,[22],100%
same,Activity,[23],< 20%
same,Activity,[24],0%
same,Activity,[25],75%
same,Activity,[26],50%
same,Activity,[27],< 0.5%
same,Activity,[28],15%
same,Activity,[29],30%
same,Activity,[30],80%
same,Activity,[31],80%
same,Activity,[32],100%
